Measurements: ChEMBL document CHEMBL1139690, “Comparison between two classes of selective EP(3) antagonists and their biological activities” (Bioorg Med Chem Lett, 2006)

Tests used:
[1] = target: Prostaglandin F2-alpha receptor (Homo sapiens, UniProt P43088); assay: Binding affinity to FP receptor
Rattus norvegicus [2] = assay: Antiinflammatory activity against carrageenan-induced paw edema in po dosed rat; type: functional
[3] = target: T1, Prostaglandin D2 receptor (Homo sapiens, UniProt Q13258); assay: Binding affinity to DP receptor
T1 sequence (Q13258 whole entry): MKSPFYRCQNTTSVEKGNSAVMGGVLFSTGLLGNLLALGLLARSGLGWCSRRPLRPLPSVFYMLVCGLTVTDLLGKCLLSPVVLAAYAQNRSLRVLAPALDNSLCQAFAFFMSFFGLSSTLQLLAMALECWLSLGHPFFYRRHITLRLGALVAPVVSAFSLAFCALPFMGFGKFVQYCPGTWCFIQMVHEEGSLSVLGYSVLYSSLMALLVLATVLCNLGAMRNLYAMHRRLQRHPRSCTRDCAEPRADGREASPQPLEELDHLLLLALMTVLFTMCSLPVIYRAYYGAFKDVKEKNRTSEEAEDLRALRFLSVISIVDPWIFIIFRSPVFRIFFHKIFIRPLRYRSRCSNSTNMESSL

[4] = target: T2, Prostaglandin E2 receptor EP3 subtype (Homo sapiens, UniProt P43115); assay: Binding affinity to EP3 receptor
T2 sequence (P43115 whole entry): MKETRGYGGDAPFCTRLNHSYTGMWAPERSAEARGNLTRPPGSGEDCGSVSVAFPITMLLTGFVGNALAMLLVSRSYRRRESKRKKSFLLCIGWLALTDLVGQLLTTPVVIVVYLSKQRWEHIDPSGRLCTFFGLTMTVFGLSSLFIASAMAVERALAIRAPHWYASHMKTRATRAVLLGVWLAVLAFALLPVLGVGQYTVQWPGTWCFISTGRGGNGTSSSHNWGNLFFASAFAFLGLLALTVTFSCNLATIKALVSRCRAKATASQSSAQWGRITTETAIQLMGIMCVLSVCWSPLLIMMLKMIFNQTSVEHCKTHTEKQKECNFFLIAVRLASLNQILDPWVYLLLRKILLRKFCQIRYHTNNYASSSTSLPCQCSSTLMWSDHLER

[5] = Clearance in Sprague-Dawley rat at 10 mg/kg, po and 5 mg/kg, iv; type: ADME, organism-based; conditions: in vivo
[6] = Cmax in Sprague-Dawley rat at 10 mg/kg, po and 5 mg/kg, iv after 1 hr; type: ADME, organism-based; conditions: in vivo
[7] = target: T3, Prostaglandin E2 receptor EP1 subtype (Homo sapiens, UniProt P34995); assay: Binding affinity to EP1 receptor
T3 sequence (P34995 whole entry): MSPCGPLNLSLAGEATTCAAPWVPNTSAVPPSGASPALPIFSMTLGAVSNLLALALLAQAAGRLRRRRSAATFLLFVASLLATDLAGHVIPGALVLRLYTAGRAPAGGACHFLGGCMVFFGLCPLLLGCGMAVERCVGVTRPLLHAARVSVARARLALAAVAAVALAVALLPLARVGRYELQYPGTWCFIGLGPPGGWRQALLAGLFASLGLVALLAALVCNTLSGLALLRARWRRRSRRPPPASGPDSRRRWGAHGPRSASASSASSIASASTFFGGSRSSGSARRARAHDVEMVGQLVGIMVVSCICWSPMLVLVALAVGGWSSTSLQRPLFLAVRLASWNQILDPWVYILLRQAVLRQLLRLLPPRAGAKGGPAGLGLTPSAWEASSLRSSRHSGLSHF

[8] = target: T2, Prostaglandin E2 receptor EP3 subtype; assay: Binding affinity to EP3 receptor in presence of HSA
[9] = target: Prostaglandin E2 receptor EP2 subtype (Homo sapiens, UniProt P43116); assay: Binding affinity to EP2 receptor
Prostaglandin E2 receptor EP2 subtype, sequence (P43116 whole entry): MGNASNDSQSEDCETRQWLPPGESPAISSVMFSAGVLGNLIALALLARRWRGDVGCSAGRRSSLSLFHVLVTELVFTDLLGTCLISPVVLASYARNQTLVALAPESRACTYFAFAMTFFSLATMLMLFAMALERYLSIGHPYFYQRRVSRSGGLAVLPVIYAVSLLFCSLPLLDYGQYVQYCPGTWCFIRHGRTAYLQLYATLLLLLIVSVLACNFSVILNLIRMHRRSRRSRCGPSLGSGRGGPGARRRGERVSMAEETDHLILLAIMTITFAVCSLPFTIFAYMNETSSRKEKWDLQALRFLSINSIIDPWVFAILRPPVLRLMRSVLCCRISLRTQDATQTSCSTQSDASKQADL

Rattus norvegicus [10] = assay: Concentration in carrageenan-induced hyperalgesic rat at 10 mg/kg, po, 1 hr postdose; type: functional
In short: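 Young 100 g rats from the hyperalgesia model given 10 mg/kg po in 0.5% methocel as sodium salts; plasma concentration measured 1 h post-dosing, at the time hyperalgesia was assessed.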

[11] = target: Prostaglandin E2 receptor EP4 subtype (Homo sapiens, UniProt P35408); assay: Binding affinity to EP4 receptor
Prostaglandin E2 receptor EP4 subtype, sequence (P35408 whole entry): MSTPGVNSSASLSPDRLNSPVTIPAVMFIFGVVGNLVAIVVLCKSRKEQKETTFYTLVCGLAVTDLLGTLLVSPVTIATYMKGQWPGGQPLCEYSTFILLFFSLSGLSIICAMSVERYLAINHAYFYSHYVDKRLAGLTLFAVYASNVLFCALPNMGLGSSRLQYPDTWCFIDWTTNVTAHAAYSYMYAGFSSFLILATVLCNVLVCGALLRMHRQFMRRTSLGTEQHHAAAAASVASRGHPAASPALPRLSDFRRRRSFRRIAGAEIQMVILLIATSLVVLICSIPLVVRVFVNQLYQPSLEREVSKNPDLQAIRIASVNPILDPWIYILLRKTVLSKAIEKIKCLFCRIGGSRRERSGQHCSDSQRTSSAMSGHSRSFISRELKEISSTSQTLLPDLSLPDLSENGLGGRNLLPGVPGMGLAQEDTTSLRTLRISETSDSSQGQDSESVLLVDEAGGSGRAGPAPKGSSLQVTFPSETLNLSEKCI

Prostacyclin receptor = Prostacyclin receptor (Homo sapiens, UniProt P43119); assay: Binding affinity to IP receptor
Prostacyclin receptor, sequence (P43119 whole entry): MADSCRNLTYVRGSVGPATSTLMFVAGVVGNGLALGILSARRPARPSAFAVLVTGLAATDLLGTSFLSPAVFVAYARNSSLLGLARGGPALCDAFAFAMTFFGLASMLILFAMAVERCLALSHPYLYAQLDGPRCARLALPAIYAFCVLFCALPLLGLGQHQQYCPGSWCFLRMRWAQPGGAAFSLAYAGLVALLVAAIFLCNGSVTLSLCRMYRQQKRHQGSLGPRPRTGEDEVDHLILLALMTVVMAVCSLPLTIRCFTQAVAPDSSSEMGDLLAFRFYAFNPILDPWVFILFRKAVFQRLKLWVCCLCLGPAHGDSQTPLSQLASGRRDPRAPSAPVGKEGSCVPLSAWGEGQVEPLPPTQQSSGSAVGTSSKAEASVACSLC

[12] = Bioavailability in Sprague-Dawley rat at 10 mg/kg, po and 5 mg/kg, iv; type: ADME, organism-based; conditions: in vivo
[13] = Metabolism in human hepatocytes; type: ADME, cell-based, Hepatocyte; conditions: read-out: Activity
Rattus norvegicus [14] = assay: Effect on carrageenan-induced paw hyperalgesia in po dosed rat; type: functional
[15] = Half life in Sprague-Dawley rat at 10 mg/kg, po and 5 mg/kg, iv; type: ADME, organism-based; conditions: in vivo
Thromboxane A2 receptor = target: T4, Thromboxane A2 receptor (Homo sapiens, UniProt P21731); assay: Binding affinity to TP receptor
T4 sequence (P21731 whole entry): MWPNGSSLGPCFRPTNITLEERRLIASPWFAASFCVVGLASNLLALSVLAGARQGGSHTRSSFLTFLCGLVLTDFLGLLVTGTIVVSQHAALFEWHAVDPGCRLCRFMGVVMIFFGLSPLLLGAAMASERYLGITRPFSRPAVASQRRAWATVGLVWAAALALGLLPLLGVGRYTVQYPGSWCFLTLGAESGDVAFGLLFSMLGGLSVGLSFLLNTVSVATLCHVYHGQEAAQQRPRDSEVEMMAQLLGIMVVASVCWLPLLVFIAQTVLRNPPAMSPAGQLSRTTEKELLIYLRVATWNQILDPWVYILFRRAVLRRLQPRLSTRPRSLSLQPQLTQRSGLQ

[16] = Stability in rat hepatocytes after 3 hrs; type: ADME, cell-based, Hepatocyte; conditions: read-out: Stability
In short: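 Incubation with rat hepatocytes for 3 h; percentage of parent compound recovered intact.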

[17] = target: T5, Prostaglandin E2 receptor EP3 subtype (Homo sapiens) (UniProt P43115); assay: Antagonistic activity at EP3 receptor assessed as inhibition of cAMP production in HEK EBNA cells; type: functional, cell-based; conditions: HEK293-EBNA, filed as antagonist
T5 sequence (whole entry): T2 sequence (P43115 whole entry)

Rattus norvegicus [18] = assay: Concentration in carrageenan-induced hyperalgesic rat at 5 mg/kg, po, 1 hr postdose; type: functional
[19] = Cmax in Sprague-Dawley rat at 10 mg/kg, po and 5 mg/kg, iv after 30 mins; type: ADME, organism-based; conditions: in vivo

Prostaglandin F2-alpha receptor, sequence (P43088 whole entry): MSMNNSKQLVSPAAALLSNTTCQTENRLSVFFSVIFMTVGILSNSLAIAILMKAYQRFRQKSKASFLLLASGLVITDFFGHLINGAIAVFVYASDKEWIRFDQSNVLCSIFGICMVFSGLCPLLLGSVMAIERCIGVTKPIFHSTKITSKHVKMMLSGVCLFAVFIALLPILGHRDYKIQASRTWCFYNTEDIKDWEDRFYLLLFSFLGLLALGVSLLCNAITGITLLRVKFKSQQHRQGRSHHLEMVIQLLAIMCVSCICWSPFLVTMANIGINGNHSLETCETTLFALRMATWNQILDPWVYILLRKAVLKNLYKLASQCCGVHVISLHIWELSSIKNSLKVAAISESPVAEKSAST

COc1ccc(Br)cc1S(=O)(=O)NC(=O)/C=C/c1ccccc1Cc1ccc2ccccc2c1
Ki [1]: > 500 nM
ED50 (Rattus norvegicus [2]): 3.3 mg/kg
Ki [3]: > 500 nM
Ki [4]: 0.6 nM (antagonist)
clearance [5]: 1 mL/min
Cmax [6]: 50 µM
Ki [7]: 39000 nM
Ki [8]: 6.9 nM (antagonist)
Ki [9]: > 50000 nM
Activity (Rattus norvegicus [10]): 32 µM
Ki [11]: 890 nM (antagonist)
Ki (Prostacyclin receptor): > 500 nM
bioavailability [12]: 72%
metabolised [13]: 36%
ED50 (Rattus norvegicus [14]): 3.3 mg/kg
half-life [15]: 4 h
Ki (Thromboxane A2 receptor): > 500 nM
remaining at 3 h [16]: 30%
Kb [17]: 0.6 nM

O=C(O)/C=C/c1ccccc1Cc1ccc2cc(OCc3ccccc3)ccc2c1
Ki [1]: > 500 nM
ED50 (Rattus norvegicus [2]): > 10 mg/kg
Ki [3]: 82 nM (antagonist)
Ki [4]: 3.2 nM (antagonist)
clearance [5]: 3.1 mL/min
Ki [7]: > 100000 nM
Ki [8]: 46 nM (antagonist)
Ki [9]: > 40000 nM
Activity (Rattus norvegicus [18]): 11 µM
Ki [11]: > 15000 nM
Ki (Prostacyclin receptor): > 500 nM
bioavailability [12]: 59%
Cmax [19]: 28 µM
ED50 (Rattus norvegicus [14]): 4.6 mg/kg
half-life [15]: 3 h
Ki (Thromboxane A2 receptor): > 500 nM
